Measured values from paper PMC5731459 (Science translational medicine, 2017).
In brackets after ≈: the same amount, converted by molar mass. Several values for one entry are separate records, joined by “and”; a condition that tells them apart may be missing. Equal entries are not always repeated. Where two headings read alike, the source gives them in different places.

How the values were obtained:
[1] = tested on: P. falciparum (NF54 drug-sensitive strain); test: [3H]-hypoxanthine incorporation assay, asexual blood-stage parasites; format: cell-based; settings: Plasmodium falciparum, NF54, 72 h
[2] = tested on: P. falciparum 3D7 strain; test: In vitro parasite reduction ratio; format: cell-based, Plasmodium falciparum; settings: 10× IC50
[3] = tested on: P. falciparum NF54 strain; test: Erythrocytic IC50 speed and stage specificity assays; format: cell-based, Plasmodium falciparum
[4] = tested on: P. berghei; test: P. berghei mouse efficacy model; format: in vivo, Plasmodium berghei
[5] = tested on: drug-sensitive 3D7 P. falciparum strain; test: P. falciparum humanized SCID mouse efficacy model; format: in vivo, Plasmodium falciparum; settings: once daily oral for four consecutive days
Summary of the method: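 Humanized SCID mice were infected with P. falciparum 3D7. From day 3 after infection, test compound was given orally once daily for 4 days, one mouse per dose level. Blood parasitemia was measured by flow cytometry and ED90 was read at day 7. Whole-blood drug levels were sampled 0–23 h after the first dose (LLOQ 1 ng/mL).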

[6] = tested on: P. falciparum; test: PKPD; format: in vivo, Plasmodium falciparum
Summary of the method: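 A direct-effect composite Emax PKPD model was fitted to humanized SCID mouse P. falciparum efficacy data, allowing for change in kill rate at higher doses. Inputs were modeled blood concentrations from individual-mouse whole-blood PK after once-daily oral dosing for 4 days. The model gave MIC, EC50/EC90 for kill rate and predicted parasitemia after 4 days.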

[7] = tested on: P. falciparum late-stage gametocytes (stages IV and V); test: Gametocyte viability assay; format: cell-based; settings: Plasmodium falciparum, read-out: IC50, gametocyte viability (pLDH)
[8] = tested on: P. falciparum early-stage (stages I to III) gametocytes expressing luciferase; test: Gametocyte viability assay; format: cell-based, Plasmodium falciparum
[9] = tested on: P. falciparum late-stage (stages IV and V) gametocytes expressing luciferase; test: Gametocyte viability assay; format: cell-based, Plasmodium falciparum
[10] = tested on: P. falciparum stage V gametocytes; test: Male gamete formation; format: cell-based; settings: Plasmodium falciparum, 24 h, read-out: potency, inhibition of exflagellation
[11] = tested on: P. falciparum stage V gametocytes (oocysts in mosquito midgut); test: Indirect standard membrane-feeding assay; format: cell-based; settings: Plasmodium falciparum, 24 h, read-out: inhibition of oocyst formation (potency)
[12] = tested on: P. falciparum stage V gametocytes (oocysts in mosquito midgut); test: Direct standard membrane-feeding assay; format: cell-based; settings: Plasmodium falciparum, read-out: inhibition of the formation of oocysts
[13] = tested on: P. berghei; test: Mouse-to-mouse transmission model; format: in vivo, Plasmodium berghei; settings: 2 mg/kg oral; compared to 6.1 days in control mice
Summary of the method: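 Female TO mice (6–8 weeks) were infected i.p. with P. berghei clone 507cl1. On day 9, after exflagellation was confirmed, each received one 2 mg/kg oral gavage dose; controls were atovaquone 0.3 mg/kg and sulfadiazine 8.4 mg/kg i.p. Mosquitoes fed, then at day 21 bit naive mice for 20 min. Smears on days 4–10 set patency. Duplicates were combined by generalized linear mixed model against no-drug control.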

[14] = tested on: P. cynomolgi liver-stage parasites; test: P. cynomolgi liver-stage assay, IC99; format: cell-based, Plasmodium cynomolgi
[15] = Plasma concentrations in the prophylactic monkey study; format: in vivo, Macaca mulatta; settings: po, 20 mg/kg
[16] = Plasma concentrations in the radical cure monkey study; format: in vivo, Macaca mulatta
[17] = Protein binding and blood-to-plasma partitioning; format: in vitro ADME
[18] = tested on: P. berghei-infected HepG2 liver cells; test: P. berghei liver-stage phenotyping in HepG2 cells; format: cell-based, Plasmodium berghei; settings: 460 nM, 2 to 8 hours after infection
Summary of the method: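 Extracellular sporozoites were washed off at 2 h, then cells were exposed to 460 nM test compound or DMSO vehicle. Cells were fixed 8 h after invasion, immunolabeled and imaged by confocal microscopy.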

[19] = tested on: P. falciparum Dd2 parasites; test: microbe, parasite or virus in culture; format: cell-based; settings: Plasmodium falciparum
[20] = tested on: Dd2 multidrug-resistant parental line; test: Cross-resistance test, parental line; format: cell-based; settings: Plasmodium falciparum
[21] = tested on: parasites bearing PfPI4K mutation H1484Y; test: Cross-resistance test, transgenic PI4K-H1484Y line; format: cell-based; settings: Plasmodium falciparum
[22] = tested on: parasites bearing PfPI4K mutation S1320L; test: Cross-resistance test, transgenic PI4K-S1320L line; format: cell-based; settings: Plasmodium falciparum
[23] = biological target: T1, PfPI4K (Plasmodium falciparum, UniProt Q8I406); test: Chemoproteomic competition binding, immobilized MMV666845 beads
[24] = biological target: T1, PfPI4K; test: Chemoproteomic competition binding, Kinobeads
[25] = biological target: PI4KB (Q9UBF8) (Homo sapiens, UniProt Q9UBF8); test: Chemoproteomic pull-down in K562 cell extract; format: binding
Summary of the method: (§1)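 They were incubated 1 h at 4°C with K562 extract (5 mg) preincubated with test compound or buffer. Eluates were alkylated, separated by SDS gel and quantified by isobaric mass tagging LC-MS/MS.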

[26] = biological target: PI4KA (P42356) (Homo sapiens, UniProt P42356); test: Chemoproteomic pull-down in K562 cell extract; format: binding
Summary of the method: as §1

[27] = biological target: ATM (Q13315) (Homo sapiens, UniProt Q13315); test: Chemoproteomic pull-down in K562 cell extract; format: binding
Summary of the method: as §1

[28] = biological target: TNIK (Q9UKE5) (Homo sapiens, UniProt Q9UKE5); test: Chemoproteomic pull-down in K562 cell extract; format: binding
Summary of the method: as §1

[29] = Allometric scaling to human pharmacokinetics and dose
[30] = rats; cited from earlier work
[31] = pH 6.5; cited from earlier work
[32] = in vivo; settings: male (mice, rats), female (monkeys, dogs), Swiss outbred (mice), Sprague Dawley (rats), beagle (dogs), mouse, rat, dog, cynomolgus monkey, iv
[33] = tested on: P. cynomolgi; test: Radical cure study in P. cynomolgi-infected rhesus macaques; settings: 20 mg/kg oral daily for 5 days, Cmax 5697 ng/ml
[34] = Plasmodium falciparum, read-out: IC50, gametocyte viability (luciferase)

PI4KA (P42356), sequence (P42356 whole entry): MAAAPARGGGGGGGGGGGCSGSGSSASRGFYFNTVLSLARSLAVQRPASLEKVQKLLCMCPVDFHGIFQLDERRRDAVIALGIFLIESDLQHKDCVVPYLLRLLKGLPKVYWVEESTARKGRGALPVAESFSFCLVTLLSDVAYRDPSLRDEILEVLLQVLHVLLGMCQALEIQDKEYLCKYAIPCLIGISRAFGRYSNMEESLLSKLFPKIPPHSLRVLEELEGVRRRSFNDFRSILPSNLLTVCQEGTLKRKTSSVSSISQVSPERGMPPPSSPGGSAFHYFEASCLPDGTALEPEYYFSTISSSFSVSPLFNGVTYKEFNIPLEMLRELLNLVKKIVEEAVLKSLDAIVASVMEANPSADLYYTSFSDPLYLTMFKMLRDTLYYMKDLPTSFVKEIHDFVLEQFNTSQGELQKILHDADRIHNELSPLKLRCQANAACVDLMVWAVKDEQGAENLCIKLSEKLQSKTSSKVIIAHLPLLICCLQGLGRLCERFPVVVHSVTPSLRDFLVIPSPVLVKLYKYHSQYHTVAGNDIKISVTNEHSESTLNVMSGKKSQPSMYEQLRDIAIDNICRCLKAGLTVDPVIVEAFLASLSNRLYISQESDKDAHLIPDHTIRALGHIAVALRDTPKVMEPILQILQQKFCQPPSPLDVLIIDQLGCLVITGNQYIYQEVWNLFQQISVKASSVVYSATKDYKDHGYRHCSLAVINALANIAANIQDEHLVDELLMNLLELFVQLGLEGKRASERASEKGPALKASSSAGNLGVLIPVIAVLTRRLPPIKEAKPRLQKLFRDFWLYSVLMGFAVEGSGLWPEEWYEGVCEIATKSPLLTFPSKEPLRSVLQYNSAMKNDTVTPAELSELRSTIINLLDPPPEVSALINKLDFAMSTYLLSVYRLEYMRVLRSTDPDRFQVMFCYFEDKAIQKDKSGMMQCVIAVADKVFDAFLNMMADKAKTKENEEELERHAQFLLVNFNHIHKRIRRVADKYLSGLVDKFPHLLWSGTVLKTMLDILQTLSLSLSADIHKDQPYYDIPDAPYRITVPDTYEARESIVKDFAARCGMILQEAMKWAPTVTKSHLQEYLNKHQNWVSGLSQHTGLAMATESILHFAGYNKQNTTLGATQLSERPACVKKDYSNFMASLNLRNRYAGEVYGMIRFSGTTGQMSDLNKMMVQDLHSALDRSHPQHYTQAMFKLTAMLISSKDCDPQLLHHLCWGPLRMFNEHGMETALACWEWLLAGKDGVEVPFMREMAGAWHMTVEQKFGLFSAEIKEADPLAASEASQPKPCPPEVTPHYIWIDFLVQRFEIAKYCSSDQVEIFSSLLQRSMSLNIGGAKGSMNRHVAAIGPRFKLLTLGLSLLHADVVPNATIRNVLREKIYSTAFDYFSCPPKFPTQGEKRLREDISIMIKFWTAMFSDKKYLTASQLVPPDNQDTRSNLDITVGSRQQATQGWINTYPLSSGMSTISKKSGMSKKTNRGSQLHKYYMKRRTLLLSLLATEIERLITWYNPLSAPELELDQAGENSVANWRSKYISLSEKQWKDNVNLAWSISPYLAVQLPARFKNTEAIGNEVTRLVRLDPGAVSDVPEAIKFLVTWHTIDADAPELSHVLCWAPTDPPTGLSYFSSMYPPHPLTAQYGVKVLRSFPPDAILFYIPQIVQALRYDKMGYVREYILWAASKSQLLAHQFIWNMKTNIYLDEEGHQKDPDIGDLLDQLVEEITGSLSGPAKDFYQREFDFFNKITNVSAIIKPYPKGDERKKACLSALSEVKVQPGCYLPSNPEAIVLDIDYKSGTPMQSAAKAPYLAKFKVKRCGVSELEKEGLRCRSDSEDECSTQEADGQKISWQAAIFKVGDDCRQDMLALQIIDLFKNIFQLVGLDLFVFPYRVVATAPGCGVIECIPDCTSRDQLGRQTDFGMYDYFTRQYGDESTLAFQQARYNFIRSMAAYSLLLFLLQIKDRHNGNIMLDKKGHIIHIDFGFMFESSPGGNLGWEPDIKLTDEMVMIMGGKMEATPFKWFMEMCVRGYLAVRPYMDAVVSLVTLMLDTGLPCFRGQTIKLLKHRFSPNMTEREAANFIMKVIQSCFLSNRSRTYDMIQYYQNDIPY
TNIK (Q9UKE5), sequence (Q9UKE5 whole entry): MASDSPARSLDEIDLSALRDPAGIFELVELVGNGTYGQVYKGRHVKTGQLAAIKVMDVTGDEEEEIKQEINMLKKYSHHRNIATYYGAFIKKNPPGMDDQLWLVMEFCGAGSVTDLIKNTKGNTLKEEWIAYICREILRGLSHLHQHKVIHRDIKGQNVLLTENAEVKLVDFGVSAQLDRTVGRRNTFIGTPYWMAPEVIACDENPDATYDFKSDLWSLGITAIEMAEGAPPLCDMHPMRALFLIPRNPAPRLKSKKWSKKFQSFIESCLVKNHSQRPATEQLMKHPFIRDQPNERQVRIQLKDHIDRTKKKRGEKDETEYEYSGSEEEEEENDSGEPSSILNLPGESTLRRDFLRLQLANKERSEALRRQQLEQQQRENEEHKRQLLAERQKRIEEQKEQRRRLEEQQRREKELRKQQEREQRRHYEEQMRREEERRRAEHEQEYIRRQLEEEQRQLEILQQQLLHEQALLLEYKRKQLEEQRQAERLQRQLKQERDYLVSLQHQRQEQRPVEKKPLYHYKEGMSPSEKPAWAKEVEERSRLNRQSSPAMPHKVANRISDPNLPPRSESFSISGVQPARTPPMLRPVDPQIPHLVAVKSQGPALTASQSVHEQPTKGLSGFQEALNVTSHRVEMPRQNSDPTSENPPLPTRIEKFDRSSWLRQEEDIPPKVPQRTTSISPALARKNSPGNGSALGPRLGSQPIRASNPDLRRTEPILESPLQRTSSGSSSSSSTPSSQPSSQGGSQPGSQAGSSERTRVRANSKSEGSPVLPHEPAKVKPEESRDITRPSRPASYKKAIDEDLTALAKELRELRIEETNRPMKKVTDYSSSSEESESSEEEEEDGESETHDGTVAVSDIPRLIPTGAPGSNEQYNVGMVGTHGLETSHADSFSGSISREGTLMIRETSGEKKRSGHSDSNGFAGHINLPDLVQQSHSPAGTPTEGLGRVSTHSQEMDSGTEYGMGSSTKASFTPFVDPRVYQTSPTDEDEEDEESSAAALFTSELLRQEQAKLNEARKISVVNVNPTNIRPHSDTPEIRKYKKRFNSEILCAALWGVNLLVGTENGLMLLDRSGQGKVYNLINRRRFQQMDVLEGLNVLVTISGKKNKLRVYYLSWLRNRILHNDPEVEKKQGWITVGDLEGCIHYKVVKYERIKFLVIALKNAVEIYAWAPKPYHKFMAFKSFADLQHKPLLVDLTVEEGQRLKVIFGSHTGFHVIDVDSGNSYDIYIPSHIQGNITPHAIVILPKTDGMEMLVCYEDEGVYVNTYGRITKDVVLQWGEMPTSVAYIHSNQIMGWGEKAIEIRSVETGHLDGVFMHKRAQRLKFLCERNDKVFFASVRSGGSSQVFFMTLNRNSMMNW
PI4KB (Q9UBF8), sequence (Q9UBF8 whole entry): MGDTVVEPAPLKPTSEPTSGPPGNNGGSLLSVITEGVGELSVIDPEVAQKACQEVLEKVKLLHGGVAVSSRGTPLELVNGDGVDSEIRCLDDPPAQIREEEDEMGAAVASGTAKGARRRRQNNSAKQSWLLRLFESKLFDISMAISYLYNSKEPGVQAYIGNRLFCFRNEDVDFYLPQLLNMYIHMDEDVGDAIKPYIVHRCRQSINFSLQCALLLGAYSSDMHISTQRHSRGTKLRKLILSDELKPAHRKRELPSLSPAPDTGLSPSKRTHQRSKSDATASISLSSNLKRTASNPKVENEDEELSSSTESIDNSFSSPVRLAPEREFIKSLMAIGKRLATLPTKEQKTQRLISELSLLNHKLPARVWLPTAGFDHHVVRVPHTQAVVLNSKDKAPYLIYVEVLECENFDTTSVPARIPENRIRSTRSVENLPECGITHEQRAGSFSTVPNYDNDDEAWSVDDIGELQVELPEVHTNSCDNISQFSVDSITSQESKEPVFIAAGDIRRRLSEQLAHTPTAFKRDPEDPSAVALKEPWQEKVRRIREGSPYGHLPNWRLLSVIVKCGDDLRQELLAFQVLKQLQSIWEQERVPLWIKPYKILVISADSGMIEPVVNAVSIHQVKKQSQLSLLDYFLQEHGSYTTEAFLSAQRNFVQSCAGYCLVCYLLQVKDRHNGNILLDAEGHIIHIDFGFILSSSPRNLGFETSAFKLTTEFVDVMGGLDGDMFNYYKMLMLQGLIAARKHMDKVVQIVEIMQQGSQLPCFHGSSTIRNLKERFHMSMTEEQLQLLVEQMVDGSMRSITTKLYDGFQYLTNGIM

In the case of `CS(=O)(=O)c1ccc(-c2cnc(N)c(-c3ccc(C(F)(F)F)nc3)c2)cc1` [MMV390048], the IC90 [1] is reported as 40 nM, the lag phase [2] is reported as 24 h and the blood-stage specificity profile [3] is reported as “highest activity against the young schizont stage”. The ED50 ([4]; Plasmodium berghei, in Mus musculus, po, 72 h) was 0.57 mg/kg, the ED90 ([4]; four oral administrations (4, 24, 48, 72 hours after infection), measured at 96 hours) was 1.1 mg/kg and the “in vivo parasite clearance rate” value ([4]; single oral dose 100 mg/kg) was “intermediate”. The “ED90 at day 7” value [5] was 0.57 mg/kg, the “parasitemia at the end of 4 days” value ([6]; dose of 1 mg/kg (highest predicted kill rate)) was under 0.01% and the “MIC to inhibit growth” value ([6]; modeled blood concentration) was 0.071 µg/mL (≈ 0.18 µM). The IC50 [7] was 285 nM, the IC50 [8, 34] was 214 nM and the “clearance rate (slope)” value ([8]; stage I to III, at IC50 concentration over 3 days) was −6.09. The “late-stage gametocytes killed faster than early-stage” value [9] was 2.5 times, the IC50 [9, 34] was 140 nM and the “rate of onset of action” value ([9]; luciferase-expressing gametocytes) was 24 h. For the same compound, the “clearance rate (slope)” value ([9]; stage IV and V, at IC50 concentration over 3 days) was −15.49, the IC50 [10] was 90 nM and the IC50 [11] was 111 nM. The inhibition at 1000 µM [12] was under 25%, the “Prepatency (±SEM)” value [13] was 6.8 days (±0.28) and the “liver-stage IC99 (in vitro)” value [14] was 90 nM. The “in vivo IC99 (estimated)” value ([14]; in vitro IC99 corrected for AlbuMAX binding and plasma protein binding) was 353 ± 32 nM and 138 ± 13 ng/ml, the Cmax [15] was 1980 ng/mL and the half-life [15] was about 30 h. The “time plasma concentration above liver-stage IC99” value ([16]; 20 mg/kg oral daily for 5 days) was 15.8 days, the Cmax ([16]; monkey, plasma, po, 20 mg/kg) was 5700 ng/mL and the “time plasma concentration above blood-stage MIC” value ([16]; rhesus macaque (Macaca mulatta), in vivo) was 20 days. The “serum albumin (AlbuMAX) binding” value [17] was 54%, the fraction unbound ([17]; plasma, protein binding, used for MIC correction) was 0.139 and the “localization of parasitophorous vacuole membrane protein UIS4” value [18] was “mislocalization”. It also gave an IC50 ([19]; DD2) of 16 nM, an IC50 ([19]; DD2, read-out: IC50 of resistant clones) of 70 to 90 nM and an IC50 [20] of 22.7 nM. For the same compound, the IC50 [21] was 62.8 nM, the IC50 [22] was 57.7 nM and the Kd [23] was 300 nM. For the same compound, the “effect of excess free compound on capture of P. falciparum PI4K by the beads” value ([23]; excess compound (10 µM for MMV390048)) was “competitively inhibited”, the Kd [24] was 100 nM and the binding [25] was “did not observe any binding”. For the same compound, the binding [26] was “did not observe any binding”, the binding affinity [27] was “low binding affinity” and the binding affinity [28] was “low binding affinity”. The “predicted elimination half-life in humans” value [29] was “about 90 hours”, the “predicted plasma clearance in humans” value [29] was 0.02 liter/hour per kg and the “predicted volume of distribution in humans” value [29] was 2.8 L/kg. The absorption [30] was “well absorbed”, the kinetic solubility [31] was “not optimal” and the Vd [32] was 1.3 to 3 L/kg. For the same compound, the clearance [32] was 0.6 to 6.5 mL/min/kg and the observed toxicity [33] was “without any observed toxicity”.

In the case of `CCc1nc(N)nc(N)c1-c1ccc(Cl)cc1` [pyrimethamine, reference compound], the “IC50 fold higher at 24-hour compared to 72-hour time point” value ([3]; unsynchronized culture) is reported as 7.8 fold.

For `C[C@H]1[C@@H](O)O[C@@H]2O[C@@]3(C)CC[C@H]4[C@H](C)CC[C@@H]1[C@@]24OO3` [dihydroartemisinin, reference compound], the IC50 [7] was 12 nM.
